Values joined by “and” are separate entries in the source; they are usually repeats but may differ in a detail not shown here. Equal values may be shown once.
Columns and labels:
CYP125MRCA [1] = test: UV-Vis spin-state; format: binding; details: 30 °C, enzyme ~2 μM
CYP125MRCA [2] = test: UV-Vis difference-spectrum substrate titration; format: binding; details: read-out: Kd (Hill model), Table 1
CYP125MRCA [3] = test: In vitro oxidation assay, spinach ferredoxin/ferredoxin reductase/NADPH, GC-MS; format: biochemical; details: substrate 100 μM, enzyme 2 μM, 20 h, room temperature
CYP125A1 [4] = details: read-out: Kd CYP125A1; cited from earlier work
CYP125MRCAAlt [5] = test: UV-Vis spin-state shift binding screen after imidazole treatment; details: enzyme pre-treated with imidazole (~1.3 mM)
MmarCYP125A7 = details: cited from earlier work
CYP125MRCAAlt [6] = test: In vitro oxidation assay, spinach ferredoxin/ferredoxin reductase/NADPH, GC-MS; format: biochemical; details: reconstituted spinach ferredoxin/reductase/NADPH system
How it was run: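 Enzyme (2 μM in the method text) and substrate (100 μM) were equilibrated 3 min at room temperature in oxygenated 50 mM Tris, pH 7.4. Added G6P (5 mM), G6PDH (0.7 U/mL), ferredoxin (4 μM), reductase (0.2 U/mL) and catalase (0.03 mg/mL), then NADPH (1 mM). Ran 20 h, quenched with HCl, octanoic acid internal standard, ethyl acetate extraction, BSTFA/TMCS derivatisation, products assigned by mass spectra and retention times.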

Mtb CYP125A1 = details: cited from earlier work
CYP125MRCA [7] = format: biochemical; details: 1 : 1 mixture of substrates
CYP125A1 [8] = details: cited from earlier work
[9] = tested on: CYP125A1, CYP125A6 and CYP125A7; details: cited from earlier work

Compound: CC(C)CCC[C@@H](C)[C@H]1CC[C@H]2[C@@H]3C[C@@H]4O[C@@]45C[C@@H](O)CC[C@]5(C)[C@H]3CC[C@]12C [5,6α-epoxycholesterol]
- Substrate-induced shift of the Soret band (LS to HS) (CYP125MRCA [1]): Complete or near-complete spin-state shifts

Compound: CC(C)CCC[C@@H](C)[C@H]1CC[C@H]2[C@@H]3C(=O)C=C4C[C@@H](O)CC[C@]4(C)[C@H]3CC[C@]12C [7-ketocholesterol]
- Substrate-induced shift of the Soret band (LS to HS) (CYP125MRCA [1]): Complete or near-complete spin-state shifts

Compound: CC(C)CCC[C@@H](C)[C@H]1CC[C@H]2[C@@H]3[C@H](O)C=C4C[C@@H](O)CC[C@]4(C)[C@H]3CC[C@]12C [7α-hydroxycholesterol]
- Substrate-induced shift of the Soret band (LS to HS) (CYP125MRCA [1]): Complete or near-complete spin-state shifts

Compound: CC(C)CCC[C@@H](C)[C@H]1CC[C@H]2[C@@H]3[C@@H](O)C=C4C[C@@H](O)CC[C@]4(C)[C@H]3CC[C@]12C [7β-hydroxycholesterol]
- Substrate-induced shift of the Soret band (LS to HS) (CYP125MRCA [1]): Complete or near-complete spin-state shifts

Compound: CC(C)[C@H](C)CC[C@@H](C)[C@H]1CC[C@H]2[C@@H]3CC=C4C[C@@H](O)CC[C@]4(C)[C@H]3CC[C@]12C [campesterol]
- Kd (CYP125MRCA [2]): 4190 ± 50 nM
- Oxidation by CYP125MRCA (products by GC-MS) (CYP125MRCA [3]): able to effectively oxidise
- Substrate-induced shift of the Soret band (LS to HS) (CYP125MRCA [1]): complete shift of the Soret band to the high spin peak at ∼391 nm

Compound: CC(C)CCC[C@@H](C)[C@H]1CC[C@H]2[C@@H]3CCC4=CC(=O)CC[C@]4(C)[C@H]3CC[C@]12C [cholest-4-en-3-one]
- Kd (CYP125MRCA [2]): 850 ± 20 nM
- Oxidation by CYP125MRCA (products by GC-MS) (CYP125MRCA [3]): able to oxidise
- Kd (CYP125A1 [4]): 1180 ± 110 nM
- Substrate-induced shift of the Soret band (LS to HS) (CYP125MRCA [1]): completely shift the Soret band to ∼390 nm
- Binding detected by shift back to HS peak (CYP125MRCAAlt [5]): found to bind
- Kd (MmarCYP125A7): 700 ± 400 nM

Compound: CC(C)CCC[C@@H](C)[C@H]1CC[C@H]2[C@@H]3CC=C4C[C@@H](O)CC[C@]4(C)[C@H]3CC[C@]12C [cholesterol]
- Kd (CYP125MRCA [2]): 2000 ± 50 nM
- Oxidation by CYP125MRCA (products by GC-MS) (CYP125MRCA [3]): able to oxidise and 26-cholestenoic acid being the major product
- Kd (CYP125A1 [4]): 110 ± 60 nM
- Substrate-induced shift of the Soret band (LS to HS) (CYP125MRCA [1]): completely shift the Soret band to ∼390 nm
- Oxidation by CYP125MRCAAlt (products by GC-MS) (CYP125MRCAAlt [6]): able to oxidise cholesterol, albeit with a lower efficiency and 26-hydroxycholesterol being the major product
- Binding detected by shift back to HS peak (CYP125MRCAAlt [5]): found to bind
- Preference for cholesterol over sitosterol (Mtb CYP125A1): 1.8 fold

Compound: CC(C)=CCC[C@@H](C)[C@H]1CC[C@H]2[C@@H]3CC=C4C[C@@H](O)CC[C@]4(C)[C@H]3CC[C@]12C [desmosterol]
- Substrate-induced shift of the Soret band (LS to HS) (CYP125MRCA [1]): minimal perturbations of the heme centre

Compound: CC(C)[C@@H](C)/C=C/[C@@H](C)[C@H]1CC[C@H]2C3=CC=C4C[C@@H](O)CC[C@]4(C)[C@H]3CC[C@]12C [ergosterol]
- Substrate-induced shift of the Soret band (LS to HS) (CYP125MRCA [1]): minimal perturbations of the heme centre

Compound: CC[C@H](CC[C@@H](C)[C@H]1CC[C@H]2[C@@H]3CCC4=CC(=O)CC[C@]4(C)[C@H]3CC[C@]12C)C(C)C [stigmast-4-en-3-one]
- Kd (CYP125MRCA [2]): 1610 ± 110 nM
- Preference for stigmast-4-en-3-one versus cholest-4-en-3-one (CYP125MRCA [7]): 3.2 fold
- Substrate-induced shift of the Soret band (LS to HS) (CYP125MRCA [1]): complete shift of the Soret band to the high spin peak at ∼391 nm
- Binding detected by shift back to HS peak (CYP125MRCAAlt [5]): found to bind

Compound: CC[C@H](/C=C/[C@@H](C)[C@H]1CC[C@H]2[C@@H]3CC=C4C[C@@H](O)CC[C@]4(C)[C@H]3CC[C@]12C)C(C)C [stigmasterol]
- Kd (CYP125MRCA [2]): 2040 ± 120 nM
- Substrate-induced shift of the Soret band (LS to HS) (CYP125MRCA [1]): complete shift of the Soret band to the high spin peak at ∼391 nm

Compound: C=C1CC[C@H](O)C/C1=C/C=C1\CCC[C@]2(C)[C@@H]([C@H](C)CCCC(C)C)CC[C@@H]12 [vitamin D3, cholecalciferol]
- Kd (CYP125MRCA [2]): 1600 ± 220 nM
- Oxidation by CYP125MRCA (products by GC-MS) (CYP125MRCA [3]): oxidised by CYP125MRCA into four hydroxylation products and one partially underivatised alcohol product
- Oxidation of vitamin D3 by CYP125A1 (CYP125A1 [8]): does not oxidise
- Spectral shift in the Soret band [9]: does not induce a spectral shift in the Soret band
- Substrate-induced shift of the Soret band (LS to HS) (CYP125MRCA [1]): complete shift in the Soret band to HS
- Oxidation by CYP125MRCAAlt (products by GC-MS) (CYP125MRCAAlt [6]): No 25- or 26-hydroxylation activity
- Binding detected by shift back to HS peak (CYP125MRCAAlt [5]): found to bind

— PMC12100521 (Chemical Science, 2025)
